Assay outcomes as filed in PubChem BioAssay.
Rows were chosen to be rich in hits. Some 2.4% of all compounds tested hit in one or more screens of this group.
ROMK primary: modulators of human ROMK potassium channel; B-score at 10 µM; hit rate 2% among 130,000; Tet-inducible ROMK, thallium flux fluorescence; actives lie on both sides; P48048;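 active = signal ratio slope over the read window, or its plate-corrected B-score, at least 3 SD from the plate mean, either direction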;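 note: B-score of the F/F0 ratio slope over 7 to 12 s after thallium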
Target sequence (P48048 whole entry, looked up): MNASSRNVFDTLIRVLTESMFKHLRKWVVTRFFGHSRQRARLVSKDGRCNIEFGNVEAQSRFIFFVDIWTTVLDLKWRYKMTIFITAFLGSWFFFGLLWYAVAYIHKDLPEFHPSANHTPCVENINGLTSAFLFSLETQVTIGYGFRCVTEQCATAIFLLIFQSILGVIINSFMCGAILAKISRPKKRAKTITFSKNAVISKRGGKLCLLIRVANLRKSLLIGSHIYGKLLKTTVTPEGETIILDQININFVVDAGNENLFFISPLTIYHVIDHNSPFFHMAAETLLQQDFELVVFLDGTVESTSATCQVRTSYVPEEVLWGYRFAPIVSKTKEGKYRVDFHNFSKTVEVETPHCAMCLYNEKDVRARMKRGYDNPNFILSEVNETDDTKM
HSV replic up: HSV replication enhancement; hit rate 0.005% among 220,000; maximum fold increase; HSV replication augmentation in cells, fold increase; in the data active = maximum fold increase above about 1.5; inconclusive = no clear call, values can overlap the other calls; tested in PC3 cells
INS promoter inh: TRM-6 insulin promoter activity inhibition; inhibition, % at 2 µM; TRM-6 cells (human fetal islet line), insulin promoter-eGFP reporter, imaging; reporter expression induced with tamoxifen; hit rate 0.9% among 130,000;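 active = inhibition above the mean plus 3 SD, with well images judged a real hit on visual review, cut at about 60% in these data, passing the limit was not always enough; inconclusive = inhibition over the cutoff but images rejected on review; inactive = inhibition not above the cutoff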
MT stabilize HCS: microtubule stabilizers in HeLa cells; HeLa tubulin immunostaining HCS, 24 h; share of cells brighter than vehicle mean+2SD; hit rate 0.83% among 200,000; % tubulin-high responders, % at 10 µM;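 active = plate Z-score above 3 for both tubulin-high and condensed-nucleus cell shares, with cell loss under 80%, at 10 µM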;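 note: anti alpha tubulin signal scored within the nucleus-defined area of each cell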
bCat nuc transl: alters nuclear translocation of beta-catenin in HeLa cells | AID 1665 | hit rate 0.3% among 190,000 | immunofluorescence imaging | nuclear translocation activity, % at 5 µM;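 active = nuclear translocation activity above 50% at 5 µM, with a well cell count of 50 or more; inconclusive = wells under 50 cells across six images, flagged as toxic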;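 note: per-cell ratio of nuclear to cytoplasmic median beta-catenin stain intensity; plate controls were DMSO negative control for no effect and GSK-3 inhibitor IX positive control for full effect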
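Test system: human HeLa cells, native beta-catenin. Compound dosing: 5 µM primary single dose, 0.1% DMSO, 0.02–20 µM confirmation series. Incubation: compound exposure 24 h at 37°C. Detection: beta-catenin immunostaining with DAPI counterstain, 20x imaging, 6 fields/well. Read-out basis: Nuclear/cytoplasmic beta-catenin signal ratio, % activation.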
ROMK hit retest: confirmation of human ROMK potassium channel modulators; ROMK thallium flux, fluorescence ratio; active compounds read low; normalized thallium flux (F/F0 slope) at 10 µM; shares compounds with ROMK primary; hit rate 54% among 3,000; AID 1917;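 active = Flux at 10 µM at least 3 SD below or above vehicle control mean in one or both replicates; inconclusive = no clear call, values can overlap the other calls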
An asterisk follows results filed as active; i = inactive; ? = inconclusive; nt = no result given.

SMILES	ROMK primary	HSV replic up	INS promoter inh	MT stabilize HCS	bCat nuc transl	ROMK hit retest
N#C/C(=C\c1cccc([N+](=O)[O-])c1)C(=O)NCc1cccnc1	nt	i	-37	3	0	0.022*
COc1ccc(N=C2S/C(=C\c3ccc(N4CCOCC4)o3)C(=O)N2CCc2c[nH]c3ccccc23)cc1	nt	i	43	4	nt	0.058*
CC(C)(C)OC(=O)NNC(=O)Nc1ccccc1C(F)(F)F	nt	i	-88	4	1	nt
CC(=O)c1nn(-c2ccc(Br)cc2)cc1C(=O)c1ccccc1	nt	i	-13	3	2	nt
OC(COCc1cccs1)CN1CCN(c2cccc(Cl)c2)CC1 (stereo unspecified)	-2.6*	i	-16	4	nt	0.054*
O=C(COC(=O)c1ccc(NS(=O)(=O)c2cccs2)cc1O)NCc1ccccc1	3.6*	i	-29	24*	76*	0.084
Cc1ccc(NS(=O)(=O)c2ccc(OCC(=O)NCc3ccncc3)cc2)cc1	nt	i	nt	3	1	nt
Cc1ccc(NC(=O)Cc2ncc(C(F)(F)F)cc2Cl)cc1Cl	nt	i	-9	1	0	0.067*
Cc1c(O)c2c(=O)n(-c3ccccc3)c(-c3ccccc3)cc2oc1=O	0.64	i	nt	3	-2	nt
O=C(/C=C/c1ccccc1)CC(O)(c1ccccc1)C(F)(F)C(F)F (stereo unspecified)	-0.36	i	31	2	nt	nt
COc1ccc(/C=C/CN2CCC(CO)(Cc3ccccc3Cl)CC2)cc1	-1.8*	i	-13	2	0	0.063*
CCN(CC)CCCNc1nc(-c2ccccc2)nc2ccccc12	-0.99	i	-174	3	-6	nt
COc1ccc(/C=C/C(=O)c2cc(Br)ccc2OC(=O)c2ccco2)cc1OC	2.2	i	-21	4	29	0.083
CCCC1(C(=O)OC)NC(c2cccc(F)c2)C2C(=O)N(CC)C(=O)C21 (stereo unspecified)	nt	i	25	3	3	0.071
CCOc1cc(/C=N/N=C(N)N)ccc1OCc1ccc(Cl)cc1	-3.9*	i	-41	65	?	0.053*
CCC(CC)=C(C#N)C(=O)NC1CCCCC1	0.26	i	7	3	-3	nt
CCOC(=O)c1csc(COc2ccc(OC)cc2)n1	1.2	i	nt	nt	0	nt
O=C(/C=C/c1ccccc1)CC(O)(c1ccccc1)C(F)(F)F (stereo unspecified)	-4.8*	i	50	1	nt	0.052*
CSc1cccc(NC(=S)N(CCCN2CCCC(C)C2)Cc2cccs2)c1 (stereo unspecified)	-4.4*	i	-40	2	0	0.058*
CCn1cc(C(=O)OCC(=O)N(C)C2CCS(=O)(=O)C2)c(=O)c2ccc(C)nc21 (stereo unspecified)	0.94	i	22	2	-8	nt
O=C(CCCSc1nc2ccccc2c(=O)[nH]1)c1ccc(F)cc1	-0.0085	i	17	3	-2	nt
N#CCCn1cc(C=C(C#N)C#N)c(-c2ccc(Cl)cc2)n1	-3.3	i	nt	3	2	nt
CCOc1ccc(NC(=O)CCN2CCN(S(=O)(=O)c3cc(Cl)ccc3OC)CC2)cc1	-2.4*	i	38	5	-1	0.062*
COc1ccc(/C=N/NC(=O)c2ccc(Br)cc2)cc1Cn1cc(Cl)cn1	0.51	i	-33	4	1	nt
CCn1c(C(=O)N2CCC(C(=O)NCCCSC3CCCCC3)CC2)cc2sccc21	nt	i	nt	2	nt	?
SMILES	ROMK primary	HSV replic up	INS promoter inh	MT stabilize HCS	bCat nuc transl	ROMK hit retest
Fc1cnc(N/N=C/c2ccc(-c3ccc(Br)cc3)o2)nc1N1CCOCC1	nt	i	nt	nt	0	nt
CCN(C(=S)Nc1ccc(C(C)=O)cc1)C1CCCCC1	0.22	i	-18	1	7	nt
NC1=NC(=O)/C(=C/c2cccs2)S1	-1.8	i	nt	2	6	nt
Cc1ccccc1Nc1nc(N)nc(CSc2nc3ccccc3c(=O)n2C)n1	-2	i	29	3	1	nt
COc1cc2ncnc(NCc3ccccc3C)c2cc1OC	nt	i	17	1	0	?
Cn1c(=O)c([N+](=O)[O-])c(-n2ccnc2)c2ccccc21	-8.3*	i	nt	1	1	0.048*
CC(C)CNc1nc(Oc2ccc(=O)[nH]n2)nc(N2CCOCC2)n1	0.0055	i	nt	1	-2	nt
COc1ccccc1CN(Cc1cc2cc(C)cc(C)c2[nH]c1=O)Cc1nnnn1CC1CCCO1 (stereo unspecified)	-4.1*	i	nt	3	-1	0.066*
CCOC(=O)COn1c(=O)c(-c2cccs2)[n+]([O-])c2ccccc21	-4.2*	i	49	2	-1	0.059*
Cc1ccc(-c2nc(CSCC(=O)NCCCN3CCOCC3)c(C)o2)cc1	0.72	i	nt	6	-2	nt
O=[N+]([O-])c1cc(S(=O)(=O)N2CCCC2)ccc1O	0.29	i	0	4	-2	nt
COc1cccc(NS(=O)(=O)c2ccc(NC(C)=O)cc2)c1	-2.1*	i	22	3	1	0.08
Nc1nonc1C(=O)NCCNCc1ccccc1OCc1ccc(F)cc1	nt	i	-65	3	-2	0.062*
Cc1cc(NC(=O)C23CC4CC(CC(C4)C2)C3)n[nH]1	-0.056	i	nt	5	2	nt
CCCCn1c(-c2ccccc2)nc2c(=O)n(C)c(=O)[nH]c21	0.56	i	33	2	-6	nt
COC(=O)c1cccc(C(=O)Nc2cnc3ccccc3c2)n1	nt	i	45	2	-2	0.05*
N#C/C(=C\c1ccc(N2CCOCC2)o1)C(=O)NC1CCCCC1	nt	nt	nt	nt	0	0.035*
COc1ccc(CN2C3CCCC2CC(NC(=O)Nc2cccc(C)c2)C3)cc1 (stereo unspecified)	nt	i	10	2	-2	nt
CCn1cc(C(=O)OCC(=O)c2cc(C)n(-c3ccc(OC(F)F)cc3)c2C)c(=O)c2ccc(C)nc21	-3.2*	i	nt	3	-2	0.063*
COc1cc(NC(=O)c2cc(-c3cccs3)on2)cc(OC)c1OC	4.1*	nt	nt	54*	2	0.084
CC(C)(C)NC(=O)COC(=O)c1ccc(Cl)nc1	-0.1	i	nt	1	0	nt
COc1cc(CN2CCN(C(=O)CC(C)C)CC2)cc(OC)c1OC	nt	i	3	3	0	0.094
CC(C)(C)n1nnnc1C(c1cccc(C#N)c1)N1CCCc2ccccc21 (stereo unspecified)	-4*	i	-64	6	-9	0.065*
CC1=C(C#N)c2nc(N)c(C#N)c(C)c2/C1=C\c1ccc(C)cc1	nt	i	-46	3	0	0.043*
CN(C)/N=C/c1c(O)ccc2ccccc12	-0.23	i	24	2	-4	nt
Nc1ncnc2c1ncn2CCNCCc1ccccc1	nt	i	-3	2	-2	0.082
CCCN1C(=O)/C(=C\C=C2\N(CC)c3ccccc3C2(C)C)SC1=S	-7.5*	?	nt	27	0	0.053*
